Assay results taken from ChEMBL document CHEMBL3120060, “Synthesis, in vitro anticancer evaluation and in silico studies of novel imidazo[2,1-b]thiazole derivatives bearing pyrazole moieties” (2014).

Columns and labels:
Format in all cases: functional
[1] = tested on: SNB-19; assay: Cytotoxicity against human SNB19 cells assessed as cell growth at 10 uM after 48 hrs by SRB assay; conditions: SNB-19, 48 h, read-out: Activity
Summary of the method: (§1)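 NCI-60 single-dose screen. Cell lines grown in RPMI 1640 with 5% FBS and 2 mM L-glutamine, plated at 5000–40,000 cells/well according to doubling time, then preincubated 24 h at 37 °C in 5% CO2. Compounds dissolved in DMSO, tested at 10^-5 M for 48 h. Adherent cells fixed with cold TCA (10% final) and stained with 0.4% SRB in 1% acetic acid. Growth expressed as percent of untreated control.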

[2] = tested on: SF-539; assay: Cytotoxicity against human SF539 cells assessed as cell growth at 10 uM after 48 hrs by SRB assay; conditions: SF-539, 48 h, read-out: Activity; summary of the method: as §1
[3] = tested on: SF-268; assay: Cytotoxicity against human SF268 cells assessed as cell growth at 10 uM after 48 hrs by SRB assay; conditions: SF-268, 48 h, read-out: Activity; summary of the method: as §1
[4] = tested on: SW-620; assay: Cytotoxicity against human SW620 cells assessed as cell growth at 10 uM after 48 hrs by SRB assay; conditions: SW-620, 48 h, read-out: Activity
Summary of the method: (§2)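 NCI-60 single-dose screen at 10^-5 M. Adherent lines are grown in RPMI 1640 with 5% FBS and 2 mM L-glutamine, seeded at 5000–40,000 cells/well by doubling time, and preincubated 24 h at 37 °C in 5% CO2. Drug is added from DMSO stock diluted in medium, then 48 h. Cells are fixed in cold TCA (final 10%) for 60 min and stained with 0.4% SRB in 1% acetic acid. Growth is expressed as % of untreated control using time-zero plates.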

[5] = tested on: KM12; assay: Cytotoxicity against human KM12 cells assessed as cell growth at 10 uM after 48 hrs by SRB assay; conditions: KM12, 48 h, read-out: Activity; summary of the method: as §1
[6] = tested on: HT-29; assay: Cytotoxicity against human HT-29 cells assessed as cell growth at 10 uM after 48 hrs by SRB assay; conditions: HT-29, 48 h, read-out: Activity; summary of the method: as §1
[7] = tested on: HCC 2998; assay: Cytotoxicity against human HCC2998 cells assessed as cell growth at 10 uM after 48 hrs by SRB assay; conditions: HCC 2998, 48 h, read-out: Activity; summary of the method: as §1
[8] = tested on: COLO 205; assay: Cytotoxicity against human COLO205 cells assessed as cell growth at 10 uM after 48 hrs by SRB assay; conditions: COLO 205, 48 h, read-out: Activity; summary of the method: as §1
[9] = tested on: NCI-H322M; assay: Cytotoxicity against human NCI-H322M cells assessed as cell growth at 10 uM after 48 hrs by SRB assay; conditions: read-out: Activity; summary of the method: as §1
[10] = tested on: NCI-H23; assay: Cytotoxicity against human NCI-H23 cells assessed as cell growth at 10 uM after 48 hrs by SRB assay; conditions: NCI-H23, 48 h, read-out: Activity; summary of the method: as §1
[11] = tested on: NCI-H226; assay: Cytotoxicity against human NCI-H226 cells assessed as cell growth at 10 uM after 48 hrs by SRB assay; conditions: NCI-H226, 48 h, read-out: Activity; summary of the method: as §1
[12] = tested on: A549; assay: Cytotoxicity against human A549 cells assessed as cell growth at 10 uM after 48 hrs by SRB assay; conditions: A549, 48 h, read-out: Activity; summary of the method: as §1
[13] = tested on: SR; assay: Cytotoxicity against human SR cells assessed as cell growth at 10 uM after 48 hrs by SRB assay; conditions: read-out: Activity
Summary of the method: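 Leukemia line, NCI-60 single-dose screen at 10^-5 M. Cells are grown in RPMI 1640 with 5% FBS and 2 mM L-glutamine, plated by doubling time, and preincubated 24 h at 37 °C with 5% CO2. After 48 h drug exposure, settled cells are fixed with 80% TCA (final 16%) and stained with SRB. Percent growth is calculated against untreated control and time-zero plates.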

[14] = tested on: MOLT-4; assay: Cytotoxicity against human MOLT4 cells assessed as cell growth at 10 uM after 48 hrs by SRB assay; conditions: MOLT-4, 48 h, read-out: Activity; summary of the method: as §1
[15] = tested on: K562; assay: Cytotoxicity against human K562 cells assessed as cell growth at 10 uM after 48 hrs by SRB assay; conditions: K562, 48 h, read-out: Activity; summary of the method: as §1
[16] = tested on: BT-549; assay: Cytotoxicity against human BT549 cells assessed as cell growth at 10 uM after 48 hrs by SRB assay; conditions: BT-549, 48 h, read-out: Activity; summary of the method: as §1
[17] = tested on: MDA-MB-231; assay: Cytotoxicity against human MDA-MB-231 cells assessed as cell growth at 10 uM after 48 hrs by SRB assay; conditions: MDA-MB-231, 48 h, read-out: Activity; summary of the method: as §1
[18] = tested on: MCF7; assay: Cytotoxicity against human MCF7 cells assessed as cell growth at 10 uM after 48 hrs by SRB assay; conditions: MCF7, 48 h, read-out: Activity; summary of the method: as §1
[19] = tested on: PC-3; assay: Cytotoxicity against human PC3 cells assessed as cell growth at 10 uM after 48 hrs by SRB assay; conditions: PC-3, 48 h, read-out: Activity; summary of the method: as §1
[20] = Cytotoxicity against human UO31 cells assessed as cell growth at 10 uM after 48 hrs by SRB assay; conditions: UO-31, 48 h, read-out: Activity; summary of the method: as §2
[21] = tested on: CAKI-1; assay: Cytotoxicity against human CAKI-1 cells assessed as cell growth at 10 uM after 48 hrs by SRB assay; conditions: CAKI-1, 48 h, read-out: Activity; summary of the method: as §1
[22] = tested on: ACHN; assay: Cytotoxicity against human ACHN cells assessed as cell growth at 10 uM after 48 hrs by SRB assay; conditions: read-out: Activity; summary of the method: as §1
[23] = tested on: A498; assay: Cytotoxicity against human A498 cells assessed as cell growth at 10 uM after 48 hrs by SRB assay; conditions: A498, 48 h, read-out: Activity; summary of the method: as §1
[24] = Cytotoxicity against human NCI-ADR-RES cells assessed as cell growth at 10 uM after 48 hrs by SRB assay; conditions: read-out: Activity; summary of the method: as §1
[25] = tested on: OVCAR-8; assay: Cytotoxicity against human OVCAR8 cells assessed as cell growth at 10 uM after 48 hrs by SRB assay; conditions: OVCAR-8, 48 h, read-out: Activity; summary of the method: as §1
[26] = Cytotoxicity against human OVCAR4 cells assessed as cell growth at 10 uM after 48 hrs by SRB assay; conditions: OVCAR-4, 48 h, read-out: Activity; summary of the method: as §1
[27] = tested on: IGROV-1; assay: Cytotoxicity against human IGROV1 cells assessed as cell growth at 10 uM after 48 hrs by SRB assay; conditions: IGROV-1, 48 h, read-out: Activity; summary of the method: as §1
[28] = Cytotoxicity against human UACC257 cells assessed as cell growth at 10 uM after 48 hrs by SRB assay; conditions: UACC-257, 48 h, read-out: Activity; summary of the method: as §2
[29] = tested on: SK-MEL-2; assay: Cytotoxicity against human SK-MEL-2 cells assessed as cell growth at 10 uM after 48 hrs by SRB assay; conditions: SK-MEL-2, 48 h, read-out: Activity; summary of the method: as §1
[30] = tested on: MDA-MB-435; assay: Cytotoxicity against human MDA-MB-435 cells assessed as cell growth at 10 uM after 48 hrs by SRB assay; conditions: MDA-MB-435, 48 h, read-out: Activity; summary of the method: as §1
[31] = tested on: LOX IMVI; assay: Cytotoxicity against human LOXIMVI cells assessed as cell growth at 10 uM after 48 hrs by SRB assay; conditions: read-out: Activity; summary of the method: as §1

Structure (SMILES)	growth at 10 µM [1] [%]	growth at 10 µM [2] [%]	growth at 10 µM [3] [%]	growth at 10 µM [4] [%]	growth at 10 µM [5] [%]	growth at 10 µM [6] [%]	growth at 10 µM [7] [%]	growth at 10 µM [8] [%]	growth at 10 µM [9] [%]	growth at 10 µM [10] [%]	growth at 10 µM [11] [%]	growth at 10 µM [12] [%]	growth at 10 µM [13] [%]	growth at 10 µM [14] [%]	growth at 10 µM [15] [%]	growth at 10 µM [16] [%]	growth at 10 µM [17] [%]	growth at 10 µM [18] [%]	growth at 10 µM [19] [%]	growth at 10 µM [20] [%]	further results
Cc1ccc(-c2csc3nc(N4NC(=O)CC4=O)cn23)cc1	102	101	106	103	115	111	102	107	108	96.9	94.4	102	84.4	90.3	94.7	113	104	93.9	87.3	74.7	growth at 10 µM [21]: 90.1%; growth at 10 µM [22]: 90.5%; growth at 10 µM [23]: 98%; growth at 10 µM [24]: 108%; growth at 10 µM [25]: 99.3%; growth at 10 µM [26]: 99.1%; growth at 10 µM [27]: 105%; growth at 10 µM [28]: 109%; growth at 10 µM [29]: 116%; growth at 10 µM [30]: 90%; growth at 10 µM [31]: 96.9%
CC1=NN(c2cn3c(-c4ccccc4)csc3n2)C(=O)C1	90.8	89.7	99.3	104	102	106	97.3	102	92.1	91.6	101	101	84.5	84.4	83.4	89.7	89.9	89.6	77.6	59	growth at 10 µM [21]: 79.9%; growth at 10 µM [22]: 91.2%; growth at 10 µM [23]: 96.6%; growth at 10 µM [24]: 92.5%; growth at 10 µM [25]: 105%; growth at 10 µM [26]: 98%; growth at 10 µM [27]: 88%; growth at 10 µM [28]: 102%; growth at 10 µM [29]: 102%; growth at 10 µM [30]: 92.9%; growth at 10 µM [31]: 90.8%
Cc1cc(C)n(-c2cn3c(-c4ccc(Cl)cc4)csc3n2)n1	92.8	104	102	100	99.9	87	102	100	91	91	81.5	85.8	65.8	81.3	83.1	113	86.4	85.1	79.1	89.6	growth at 10 µM [21]: 78.6%; growth at 10 µM [22]: 91%; growth at 10 µM [23]: 85.7%; growth at 10 µM [24]: 100%; growth at 10 µM [25]: 91.5%; growth at 10 µM [26]: 81.9%; growth at 10 µM [27]: 108%; growth at 10 µM [28]: 104%; growth at 10 µM [29]: 113%; growth at 10 µM [30]: 94.5%; growth at 10 µM [31]: 91.9%
O=C1CN2C(c3ccccc3)=CSC2=N1	99.7	97.5	110	94.8	111	109	97.8	102	116	94.9	102	98.3	86	95.4	88.8	112	96.7	88.5	82.4	61.3	growth at 10 µM [21]: 78.7%; growth at 10 µM [22]: 97.9%; growth at 10 µM [23]: 111%; growth at 10 µM [24]: 99.6%; growth at 10 µM [25]: 97.9%; growth at 10 µM [26]: 97.7%; growth at 10 µM [27]: 104%; growth at 10 µM [28]: 103%; growth at 10 µM [29]: 114%; growth at 10 µM [30]: 95.1%; growth at 10 µM [31]: 89.4%
O=C1CC(=O)N(c2cn3c(-c4ccccc4)csc3n2)N1	91	88.2	99.5	107	101	104	103	100	98.1	91.5	90	92.9	83	101	94.2	97.6	85.7	85.8	76.4	59.6	growth at 10 µM [21]: 75.9%; growth at 10 µM [22]: 81.5%; growth at 10 µM [23]: 78.4%; growth at 10 µM [24]: 94.3%; growth at 10 µM [25]: 89.8%; growth at 10 µM [26]: 81.2%; growth at 10 µM [27]: 91.5%; growth at 10 µM [28]: 97.6%; growth at 10 µM [29]: 102%; growth at 10 µM [30]: 99.9%; growth at 10 µM [31]: 86.9%
